Results published in ChEMBL document CHEMBL1122609, “N-allyl analogues of phencyclidine: chemical synthesis and pharmacological properties” (J Med Chem, 1984).

Tests used:
[1] = Ratio of half life (protection) to the control was reported at a concentration 4*10e-6 M; assay type: ADME
Procedure, shortened: (§1)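 Horse-serum BChE (3 units/mg), Ellman method: 0.025 unit with acetylthiocholine 1.87 × 10^-3 M in 0.1 M phosphate buffer pH 7.4 at 25 °C, absorbance at 412 nm followed over time. Enzyme preincubated 3 min with test compound. DFP 2.5 × 10^-8 M then added. Aliquots assayed for residual activity at various times. Pseudo-first-order constant used to obtain k2 = ln(A0/At)/([I]t).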

[2] = Ratio of failed to the tested was reported at dose 16.0 umol/kg (experiment 1); out of 6; assay type: functional
Mus musculus [3] = species: Mus musculus; experiment: Effective dose for the degree of motor incoordination in untrained mice; assay type: functional
Procedure, shortened: (§2)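 Male HAP ICR Swiss mice, 25-30 g, pre-screened for passing. Dosing ip in 0.9% NaCl as a solution or fine suspension, 0.01 mL/g, 4-6 doses, six mice per dose, repeated on 2-4 more days. Platform rotated 180° at 5-120 min. Falling, or failing to climb within 60 s, scored.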

Mus musculus [4] = species: Mus musculus; experiment: Relative potency was determined using mouse platform test of Coughenour et al.; assay type: functional; procedure, shortened: as §2
[5] = biological target: Muscarinic acetylcholine receptor; experiment: Dissociation constant towards Muscarinic acetylcholine receptor was determined by using [3H]4NMPB as radioligand; assay type: protein assay
Procedure, shortened: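 Competition binding with [3H]-4NMPB in the S1 supernatant of mouse-brain homogenate, with and without test compound at various concentrations. Nonspecific binding determined and subtracted. KD calculated from the difference in binding.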

Mus musculus [6] = experiment: Percent failing the test was reported at dose 9.60 umol/kg (experiment 2); assay type: functional
[7] = Ratio of half life (protection) to the control was reported at a concentration 8*10e-6 M; assay type: ADME; procedure, shortened: as §1
Mus musculus [8] = experiment: Percent failing the test was reported at dose 13.2 umol/kg (experiment 1); assay type: functional
Mus musculus [9] = experiment: Lethal dose (LD50) determined by the Litchfield and Wilcoxon method was reported; assay type: functional
Procedure, shortened: (§3)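 Male HAP ICR Swiss mice, 25-35 g, in groups of six, given ip doses. Deaths counted at 24 h after injection. LD50 estimated by Litchfield–Wilcoxon probit analysis, as for ED50.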

[10] = Ratio of half life (protection) to the control was reported at a concentration 4*10e-5 M; assay type: ADME; procedure, shortened: as §1
[11] = Ratio of half life (protection) to the control was reported at a concentration 0 M; assay type: ADME; procedure, shortened: as §1
[12] = Ratio of failed to the tested was reported at dose 19.0 umol/kg (experiment 2); out of 6; assay type: functional
Mus musculus [13] = species: Mus musculus; experiment: Acute toxicity relative to PCP was reported.; assay type: organism-based; settings: in vivo
[14] = Ratio of failed to the tested was reported at dose 26.0 umol/kg (experiment 1); out of 6; assay type: functional
Procedure, shortened: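 Male HAP ICR Swiss mice (20-30 g), six per group, pre-screened on the platform test. An N-allyl analogue in 0.9% NaCl was given ip, and PCP ip followed 5 min later. The platform was rotated 180° within 10 s, and mice were scored over 60 s for falling off or reaching the top. Testing was at 5-120 min post-injection. The read-out was the number failing out of the number tested.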

[15] = Ratio of half life (protection) to the control was reported at a concentration 4*10e-7 M; assay type: ADME; procedure, shortened: as §1
[16] = Ratio of half life (protection) to the control was reported at a concentration 9*10e-7 M; assay type: ADME; procedure, shortened: as §1
[17] = Ratio of failed to the tested was reported at dose 29.0 umol/kg (experiment 2); out of 6; assay type: functional
[18] = Ratio of failed to the tested was reported at dose 12.4 umol/kg (experiment 1); out of 12; assay type: functional
[19] = Ratio of failed to the tested was reported at dose 15.2 umol/kg (experiment 2); out of 12; assay type: functional
Mus musculus [20] = species: Mus musculus; experiment: Compound was evaluated for acute toxicity relative to PCP; assay type: organism-based; settings: in vivo
[21] = Ratio of failed to the tested was reported at dose 13.2 umol/kg (experiment 1); out of 6; assay type: functional
Procedure, shortened: (§4)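 Male HAP ICR Swiss mice (20-30 g) pre-screened on the mouse platform test. PCP was given ip in 0.9% NaCl (0.01 mL/g). The platform was rotated 180° within 10 s, and mice were scored over 60 s for falling off, failing to reach the top, or reaching the top. Testing was at 5-120 min post-injection. The read-out was the number failing out of the number tested.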

[22] = Ratio of failed to the tested was reported at dose 9.60 umol/kg (experiment 2); out of 6; assay type: functional
[23] = Ratio of half life (protection) to the control was reported at a concentration 3*10e-6 M; assay type: ADME
Procedure, shortened: (§5)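 Horse serum BChE (0.5 unit/mL) was incubated 3 min with the compound, then DFP was added at 2.5 × 10^-8 M, 25 °C. Residual activity was measured in aliquots over time by the Ellman method: acetylthiocholine 1.87 × 10^-3 M, 0.1 M phosphate pH 7.4, absorbance at 412 nm. Inactivation was fitted as pseudo-first-order.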

[24] = Ratio of half life (protection) to the control was reported at a concentration 2*10e-6M; assay type: ADME; procedure, shortened: as §5
Mus musculus [25] = experiment: Percent failing the test was reported at dose 9.60 umol/kg (experiment 1); assay type: functional
Mus musculus [26] = experiment: Compound was evaluated for lethal dose (LD50) by the Litchfield and Wilcoxon method; assay type: functional; procedure, shortened: as §3
[27] = Ratio of failed to the tested was reported at dose 9.60 umol/kg (experiment 2); out of 24; assay type: functional; procedure, shortened: as §4
Mus musculus [28] = species: Mus musculus; experiment: Compound was evaluated for acute toxicity relative to compound PCP; assay type: organism-based; settings: in vivo

Which results are given for C=CCN(C)C1(c2ccccc2)CCCCC1?
Ratio [1]: 2.15; Ratio [2]: 6; ED50 (Mus musculus [3]): 27.2 µmol/kg; Relative potency (Mus musculus [4]): 0.41; Kd [5]: 15 µM; Activity (Mus musculus [6]): 100%; Ratio [7]: 2.21; Activity (Mus musculus [8]): 100%; LD50 (Mus musculus [9]): 516 µmol/kg; Ratio [10]: 7.76; Ratio [11]: 1; Ratio [12]: 6; Acute toxicity (Mus musculus [13]): 0.5

Which Ratio [1] does the source give for C=CCN(CC=C)C1(c2ccccc2)CCCCC1 here?
Its Ratio is 5.89.

And the ED50 (Mus musculus [3])?
The ED50 was 35.6 µmol/kg.

And the Relative potency (Mus musculus [4])?
The Relative potency was 0.27.

What about the Ratio [14] of the same molecule?
Its Ratio is 6.

What about the Kd [5] of the same molecule?
The Kd was 25 µM.

What about the Activity (Mus musculus [6]) of the same molecule?
The Activity was 100%.

What about the Activity (Mus musculus [8]) of the same molecule?
The Activity was 100%.

And the Ratio [15]?
Its Ratio is 1.18.

What about the Ratio [16] of the same molecule?
The Ratio was 2.12.

And the Ratio [11]?
The Ratio was 1.

And the Ratio [17]?
Its Ratio is 6.

Which results are given for C=CCN(CC)C1(c2ccccc2)CCCCC1?
Ratio [1]: 5.11; Ratio [18]: 10; ED50 (Mus musculus [3]): 22.6 µmol/kg; Relative potency (Mus musculus [4]): 0.42; Ratio [19]: 10; Kd [5]: 14 µM; Activity (Mus musculus [6]): 83%; Ratio [7]: 1.71; Activity (Mus musculus [8]): 83%; LD50 (Mus musculus [9]): 441 µmol/kg; Ratio [15]: 1.33; Ratio [11]: 1; Acute toxicity (Mus musculus [13]): 0.59

With C=CCNC1(c2ccccc2)CCCCC1 as the molecule, how does the Ratio [1] read?
The Ratio was 2.61.

What about the ED50 (Mus musculus [3]) of the same molecule?
Its ED50 is 20.4 µmol/kg.

What about the Acute toxicity (Mus musculus [20]) of the same molecule?
Its Acute toxicity is 0.75.

What about the Relative potency (Mus musculus [4]) of the same molecule?
Its Relative potency is 0.55.

And the Ratio [21]?
The Ratio was 6.

What about the Kd [5] of the same molecule?
Its Kd is 70 µM.

And the Ratio [22]?
The Ratio was 5.

What about the Ratio [7] of the same molecule?
The Ratio was 2.35.

What about the Ratio [23] of the same molecule?
Its Ratio is 1.71.

What about the Activity (Mus musculus [8]) of the same molecule?
The Activity was 100%.

What about the LD50 (Mus musculus [9]) of the same molecule?
Its LD50 is 344 µmol/kg.

What about the Ratio [24] of the same molecule?
The Ratio was 1.22.

And the Ratio [11]?
Its Ratio is 1.

And the Activity (Mus musculus [25])?
The Activity was 83%.

What does the source list for CCNC1(c2ccccc2)CCCCC1 [ETICYCLIDINE]?
Ratio [1]: 2.6; Ratio [7]: 2.52; Ratio [15]: 0.95; Ratio [11]: 1

Which results are given for c1ccc(C2(N3CCCCC3)CCCCC2)cc1 [PHENCYCLIDINE]?
Ratio [1]: 4.48; LD50 (Mus musculus [26]): 258 µmol/kg; ED50 (Mus musculus [3]): 9.6 µmol/kg; Relative potency (Mus musculus [4]): 1; Ratio [21]: 2; Kd [5]: 9.1 µM; Activity (Mus musculus [6]): 45.8%; Ratio [7]: 1.73; Ratio [27]: 11; Acute toxicity (Mus musculus [28]): 1; Activity (Mus musculus [8]): 33.3%; Ratio [15]: 1.26; Ratio [11]: 1
